Source: ChEMBL document CHEMBL2177087, “Bivalent ligands targeting multiple pathological factors involved in Alzheimer's disease” (ACS Med Chem Lett, 2012)
Values belong to the compound of their own block, whether it stands above or below them. Active and inactive are the calls of the source. The rule behind the calls is not given here.

Tests used:
[1] = test system: MC65; assay: Antioxidant activity in tetracycline-removed human MC65 cells assessed as suppression of oxidative stress at 0.1 to 3 uM after 48 hrs by DCFH-DA assay; format: functional, cell-based
Procedure, shortened: (§1)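 MC65 human neuroblastoma cells dosed under +TC or −TC (TC withdrawn) for 48 h, then loaded with 25 μM DCFH-DA. Cellular fluorescence measured by flow cytometry. Expressed as mean percentage of fluorescence intensity (n = 3), parallel +TC cultures set at 100%; error bars SEM.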

[2] = Neuroprotective activity in tetracycline-removed human MC65 cells assessed as protection against amyloid beta aggregate-induced cytotoxicity after 72 hrs by MTT assay; format: functional, cell-based; settings: MC65, 72 h
Procedure, shortened: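 MC65 cells kept in +TC or −TC medium with compound across a concentration series for 72 h; viability by MTT. Mean percentage viability (n = 3), parallel +TC cultures as 100%, SEM error bars; EC50 taken from dose–response.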

[3] = test system: MC65; assay: Effect on C99 expression in tetracycline-removed human MC65 cells at 0.3 to 1 uM after 30 hrs by Western blot analysis; format: functional, cell-based
[4] = test system: MC65; assay: Neuroprotective activity in tetracycline-removed human MC65 cells assessed as protection against amyloid beta aggregate-induced cytotoxicity at 0.3 uM after 72 hrs by MTT assay; format: functional, cell-based
Procedure, shortened: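 Single-concentration screen: MC65 cells given 0.3 μM compound under +TC or −TC conditions for 72 h, viability read by MTT. Reported as mean percentage viability (n = 3) relative to parallel +TC cultures at 100%; error bars SEM.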

[5] = test system: MC65; assay: Inhibition of amyloid beta oligomer production in tetracycline-removed human MC65 cells after 30 hrs by Western blot analysis; format: functional, cell-based
Procedure, shortened: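 Compounds added immediately after tetracycline removal, MC65 cells cultured 30 h. Lysates Western blotted with 6E10 antibody; three oligomer bands quantified by densitometry, normalized to α-tubulin, and expressed relative to −TC control set at 100%. Image from one of two independent experiments.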

[6] = test system: MC65; assay: Antioxidant activity in tetracycline-removed human MC65 cells assessed as suppression of oxidative stress after 48 hrs by DCFH-DA assay; format: functional, cell-based; procedure, shortened: as §1
[7] = Binding affinity to Cu2+ assessed as formation of metal complexes at 50 uM after 10 mins by UV-vis spectrum analysis; format: physicochemical
Procedure, shortened: (§2)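 50 μM compound incubated with 60 μM CuSO4, FeCl2 or ZnCl2 at room temperature for 10 min. UV−vis spectrum recorded from 300 to 550 nm; complexation judged from spectral change versus metal-free spectrum.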

[8] = Antioxidant activity in tetracycline-removed human MC65 cells assessed as suppression of oxidative stress at 0.1 uM after 48 hrs by DCFH-DA assay; format: functional; procedure, shortened: as §1
[9] = Binding affinity to Fe2+ assessed as formation of metal complexes at 50 uM after 10 mins by UV-vis spectrum analysis; format: physicochemical; procedure, shortened: as §2
[10] = Binding affinity to Zn2+ assessed as formation of metal complexes at 50 uM after 10 mins by UV-vis spectrum analysis; format: physicochemical; procedure, shortened: as §2

Structure (SMILES): COc1cc(/C=C/C(=O)/C(Cc2cn(CCCCNC(=O)COCC(=O)NCCCCN[C@H]3CC[C@@]4(C)C(=CC[C@H]5[C@@H]6CC[C@H]([C@H](C)CCCC(C)C)[C@@]6(C)CC[C@@H]54)C3)nn2)=C(O)/C=C/c2ccc(O)c(OC)c2)ccc1O
Activity [1]: Active
EC50 [2]: 160 nM
Activity [3]: inactive
Activity [4]: Active
inhibition [5]: Dose-dependent effect

Structure (SMILES): COc1cc(/C=C/C(=O)/C=C(O)/C=C/c2ccc(OCc3cn(CCNC(=O)COCC(=O)NCCCCN[C@H]4CC[C@@]5(C)C(=CC[C@H]6[C@@H]7CC[C@H]([C@H](C)CCCC(C)C)[C@@]7(C)CC[C@@H]65)C4)nn3)c(OC)c2)ccc1O
Activity [4]: Active

Structure (SMILES): COc1cc(/C=C/C(=O)/C=C(O)/C=C/c2ccc(OCc3cn(CCCCCCNC(=O)COCC(=O)NCCCCN[C@H]4CC[C@@]5(C)C(=CC[C@H]6[C@@H]7CC[C@H]([C@H](C)CCCC(C)C)[C@@]7(C)CC[C@@H]65)C4)nn3)c(OC)c2)ccc1O
Activity [4]: Active

Structure (SMILES): COc1cc(/C=C/C(=O)/C=C(O)/C=C/c2ccc(OCc3cn(CCCCCCNC(=O)COCC(=O)NCCCCCCN[C@H]4CC[C@@]5(C)C(=CC[C@H]6[C@@H]7CC[C@H]([C@H](C)CCCC(C)C)[C@@]7(C)CC[C@@H]65)C4)nn3)c(OC)c2)ccc1O
Activity [4]: Active

Activity [7]: Active
Activity [9]: Active
Activity [10]: Active
Structure (SMILES): COc1cc(/C=C/C(=O)/C(Cc2cn(CCNC(=O)COCC(=O)NCCCCN[C@H]3CC[C@@]4(C)C(=CC[C@H]5[C@@H]6CC[C@H]([C@H](C)CCCC(C)C)[C@@]6(C)CC[C@@H]54)C3)nn2)=C(O)/C=C/c2ccc(O)c(OC)c2)ccc1O
EC50 [2]: 83 nM
Activity [3]: inactive
Activity [6]: Dose-dependent effect
Activity [8]: 35%
Activity [4]: Active
inhibition [5]: Dose-dependent effect

Structure (SMILES): COc1cc(/C=C/C(=O)/C(Cc2cn(CCCCCCNC(=O)COCC(=O)NCCCCN[C@H]3CC[C@@]4(C)C(=CC[C@H]5[C@@H]6CC[C@H]([C@H](C)CCCC(C)C)[C@@]6(C)CC[C@@H]54)C3)nn2)=C(O)/C=C/c2ccc(O)c(OC)c2)ccc1O
Activity [1]: Active
EC50 [2]: 300 nM
Activity [3]: inactive
Activity [4]: Active
inhibition [5]: Dose-dependent effect

Structure (SMILES): COc1cc(/C=C/C(=O)/C=C(O)/C=C/c2ccc(OCc3cn(CCCCNC(=O)COCC(=O)NCCCCN[C@H]4CC[C@@]5(C)C(=CC[C@H]6[C@@H]7CC[C@H]([C@H](C)CCCC(C)C)[C@@]7(C)CC[C@@H]65)C4)nn3)c(OC)c2)ccc1O
Activity [4]: Active

Structure (SMILES): COc1cc(/C=C/C(=O)/C(Cc2cn(CCCCCCNC(=O)COCC(=O)NCCCCCCN[C@H]3CC[C@@]4(C)C(=CC[C@H]5[C@@H]6CC[C@H]([C@H](C)CCCC(C)C)[C@@]6(C)CC[C@@H]54)C3)nn2)=C(O)/C=C/c2ccc(O)c(OC)c2)ccc1O
Activity [4]: Active

Structure (SMILES): COc1cc(/C=C/C(=O)/C=C(O)/C=C/c2ccc(OCc3cn(CCCC(=O)NCCCCN[C@H]4CC[C@@]5(C)C(=CC[C@H]6[C@@H]7CC[C@H]([C@H](C)CCCC(C)C)[C@@]7(C)CC[C@@H]65)C4)nn3)c(OC)c2)ccc1O
Activity [4]: Active

Activity [7]: Active
Activity [9]: Active
Activity [10]: Not Active
Structure (SMILES): COc1cc(/C=C/C(=O)/C(Cc2cn(CCCCCCNC(=O)CCNC(=O)CCNC(=O)CO[C@H]3CC[C@@]4(C)C(=CC[C@H]5[C@@H]6CC[C@H]([C@H](C)CCCC(C)C)[C@@]6(C)CC[C@@H]54)C3)nn2)=C(O)/C=C/c2ccc(O)c(OC)c2)ccc1O
EC50 [2]: 3000 nM

Structure (SMILES): COc1cc(/C=C/C(=O)/C(Cc2cn(CCCC(=O)NCCCCN[C@H]3CC[C@@]4(C)C(=CC[C@H]5[C@@H]6CC[C@H]([C@H](C)CCCC(C)C)[C@@]6(C)CC[C@@H]54)C3)nn2)=C(O)/C=C/c2ccc(O)c(OC)c2)ccc1O
Activity [4]: Active
